Data set [1] has as its system Receptor-type tyrosine-protein kinase FLT3 (Homo sapiens), P36888 [UNDEFINED MUTATION]. In words: Inhibition of FLT3 ITD mutant (unknown origin) using TAMRA-Src- tide as substrate at 12.5 uM after 1 hr by fluorescence polarization assay relative to control. In a few lines: (§1)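 FLT3-ITD kinase inhibition by fluorescence polarization IMAP assay; each compound tested at 12.5 and 1.25 μM; percent inhibition, average of two parallel measurements.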

A short description of data set [2]: n-Octanol-buffer distribution coefficient, log D of the compound at pH 7.4 after 1 hr by shake flask method. Format: physicochemical.
Data set [3] is described as follows: Apparent partition coefficient, log P of the compound in n-octanol/aqueous mixture at pH 7.4 after 1 hr by shake flask method. Format: physicochemical.
A short description of data set [4]: n-Octanol-buffer distribution coefficient, log D of the compound at pH 5.5 after 1 hr by shake flask method. Format: physicochemical.
For data set [5], the system named is Receptor-type tyrosine-protein kinase FLT3 (Homo sapiens), P36888 [UNDEFINED MUTATION]. The data set is described as follows: Inhibition of FLT3 ITD mutant (unknown origin) using TAMRA-Src- tide as substrate at 1.25 uM after 1 hr by fluorescence polarization assay relative to control. The essentials: as §1
A short description of data set [6]: Dissociation constant, pKa of the compound at 25 to 50 uM by UV spectroscopy. Format: physicochemical. The essentials:
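Carboxyl pKa by automated UV/pH titration with MeOH as co-solvent.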

For another data set, the system named is MV4-11. The data set is described as follows: Antiproliferative activity against human MV4-11 cells after 72 hrs by Celltiter-Glo luminescent cell viability assay. In kind it is functional, cell-based. The settings on record: MV4-11, 72 h. The essentials: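 MV4-11 leukaemia cells, 72 h proliferation assay, luminescence read-out; IC50 determined from concentration–response.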

A short description of data set [7]: Aqueous solubility in pH 7.4 phosphate buffer at 120 uM after 24 hrs by HPLC method. Format: physicochemical.
For data set [8] the following is noted: buffer, pH 10.5.
Data set [9] is described as follows: Lipophilicity, chromatographic hydrophobicity index of the compound at pH 1.2 by HPLC method. In kind it is physicochemical. The settings on record: buffer. In a few lines: (§2)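 RP-HPLC with buffer/acetonitrile gradient elution; CHI profile at starting pH 10.5, 7.4, 5.5 and 1.2; values given as average of the compound group.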
A short description of data set [10]: Aqueous solubility in pH 5.5 phosphate buffer at 120 uM after 24 hrs by HPLC method. In kind it is physicochemical. The settings on record: for solubility at 24 h, 120 µM: phosphate buffer, pH 5.5.
Data set [11] is described as follows: Lipophilicity, chromatographic hydrophobicity index of the compound at pH 7.4 by HPLC method. Format: physicochemical. The settings on record: buffer. In a few lines:
as §2

Data set [12] in a line: Lipophilicity, chromatographic hydrophobicity index of the compound at pH 5.5 by HPLC method. In kind it is physicochemical. The settings on record: buffer. The essentials:
as §2

Structures are written as SMILES. Converted amounts (≈) assume the structure as drawn. A value given as a limit tells only on which side of the number the result lay.

Sequence of Receptor-type tyrosine-protein kinase FLT3 (Homo sapiens), P36888 [UNDEFINED MUTATION] (P36888 whole entry, looked up, change not shown): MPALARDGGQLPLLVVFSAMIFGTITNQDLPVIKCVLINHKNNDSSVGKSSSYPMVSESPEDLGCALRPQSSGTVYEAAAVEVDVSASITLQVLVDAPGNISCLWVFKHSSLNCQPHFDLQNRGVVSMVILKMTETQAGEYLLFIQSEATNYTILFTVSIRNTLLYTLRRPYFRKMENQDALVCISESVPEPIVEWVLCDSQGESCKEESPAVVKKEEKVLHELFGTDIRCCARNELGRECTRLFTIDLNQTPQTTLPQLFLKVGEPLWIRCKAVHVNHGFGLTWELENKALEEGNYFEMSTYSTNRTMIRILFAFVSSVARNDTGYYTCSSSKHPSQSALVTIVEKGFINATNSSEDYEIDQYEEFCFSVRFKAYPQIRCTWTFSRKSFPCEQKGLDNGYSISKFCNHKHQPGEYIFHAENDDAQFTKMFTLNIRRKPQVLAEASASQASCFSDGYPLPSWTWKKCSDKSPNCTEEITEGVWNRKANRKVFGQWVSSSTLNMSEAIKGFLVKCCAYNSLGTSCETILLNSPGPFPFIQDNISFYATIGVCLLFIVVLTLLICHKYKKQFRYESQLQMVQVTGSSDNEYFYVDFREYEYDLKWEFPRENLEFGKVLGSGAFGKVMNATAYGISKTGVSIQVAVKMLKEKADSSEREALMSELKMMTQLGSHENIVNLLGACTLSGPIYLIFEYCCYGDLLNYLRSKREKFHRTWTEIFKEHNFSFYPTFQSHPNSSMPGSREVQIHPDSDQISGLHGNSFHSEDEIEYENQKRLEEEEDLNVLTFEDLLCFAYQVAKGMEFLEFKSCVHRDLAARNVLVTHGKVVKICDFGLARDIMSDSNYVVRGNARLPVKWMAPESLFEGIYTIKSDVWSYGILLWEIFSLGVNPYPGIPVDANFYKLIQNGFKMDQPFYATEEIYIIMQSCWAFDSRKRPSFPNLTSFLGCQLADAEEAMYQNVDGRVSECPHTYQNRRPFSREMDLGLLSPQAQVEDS

Consider `Cc1[nH]c(/C=C2\C(=O)Nc3ccc(C(=O)N[C@H](Cc4ccccc4)C(=O)O)cc32)c(C)c1C(=O)N[C@@H](Cc1ccccc1)C(=O)O`, for which the inhibition in data set [1] is over 100%; in [5] it was 74.2%. The results for the logD at 1 h in data set [2], in [3] and in data set [4] were -3.18, 5.62 and 0.62, respectively. In data set [6], this molecule had a pKa at up to 50 µM of 3.
With `COC(=O)CC[C@H](NC(=O)c1c(C)[nH]c(/C=C2\C(=O)Nc3ccc(C(=O)N[C@H](Cc4ccccc4)C(=O)O)cc32)c1C)C(=O)OC`, the inhibition in data set [1] is over 100%; in data set [5], 74.2%. Also, the logD at 1 h is -0.32 in data set [2], 4.07 in [3] and 1.58 in data set [4]. The molecule further returned a pKa at up to 50 µM in data set [6] of 3.01.
With `COC(=O)[C@@H](Cc1ccccc1)NC(=O)c1ccc2c(c1)/C(=C/c1[nH]c(C)c(C(=O)N[C@@H](Cc3ccccc3)C(=O)O)c1C)C(=O)N2`, the inhibition in [1] was over 100%; in data set [5] it was 74.2%. Further, the figures for the logD at 1 h in [2], in data set [3] and in [4] were 1.28, 5.68 and 3.18, respectively. Also, in the data set on MV4-11, inhibition was half-maximal at 13 µM (IC50). The pKa at up to 50 µM in [6] was determined as 3.
`Cc1[nH]c(/C=C2\C(=O)Nc3ccccc32)c(C)c1CCC(=O)O` [ORANTINIB] returned a solubility at 24 h, 120 µM in data set [7] of at least 120 µM. For the same molecule, the CHI was 42 in data set [8], 75 in data set [9], 47 in data set [11] and 59 in data set [12]. Also, the inhibition is over 100% in [1] and 76.7% in [5]. For the same molecule, the logD at 1 h turned out to be 1.3 in [2], 4.6 in data set [3] and 3.18 in [4]. In addition, the solubility in data set [10] (buffer, pH 5.5, 24 h, 120 µM) is 5 µM (≈ 1.55 µg/mL). This molecule had an IC50 in the data set with MV4-11 of 3.9 µM. In data set [6], this molecule showed a pKa at up to 50 µM of 4.1.
As for `COC(=O)CC[C@H](NC(=O)c1ccc2c(c1)/C(=C/c1[nH]c(C)c(C(=O)N[C@@H](Cc3ccccc3)C(=O)O)c1C)C(=O)N2)C(=O)OC`, the solubility at 24 h, 120 µM in data set [7] stood at 100 µM (≈ 63.1 µg/mL); in [10], 30 µM (≈ 18.9 µg/mL). For the same molecule, the CHI in data set [8] worked out at 46; in data set [9] it was 67; in data set [11], 49; in [12], 50. The inhibition was over 100% in data set [1] and 58.7% in data set [5]. For the same molecule, the logD at 1 h is -0.74 in data set [2], 3.62 in [3] and 1.16 in [4]. The same molecule displayed a pKa at up to 50 µM in data set [6] of 3.04.
Consider `COC(=O)[C@H](Cc1ccccc1)NC(=O)c1c(C)[nH]c(/C=C2\C(=O)Nc3ccc(C(=O)O)cc32)c1C`, for which the values for the solubility at 24 h, 120 µM in data set [7] and in [10] were 100 µM (≈ 48.8 µg/mL) and under 5 µM, respectively. The CHI worked out at 49 in [8], 73 in data set [9], 52 in data set [11] and 59 in data set [12]. For the same molecule, the inhibition was determined as 98.7% in data set [1] and 85.8% in data set [5]. The logD at 1 h came out at 1.53 in [2], 4.32 in data set [3] and 3.38 in data set [4]. The pKa at up to 50 µM in [6] was determined as 4.61.
Consider `COC(=O)c1ccc2c(c1)/C(=C/c1[nH]c(C)c(C(=O)N[C@@H](Cc3ccccc3)C(=O)O)c1C)C(=O)N2`, for which the solubility at 24 h, 120 µM in data set [7] is at least 120 µM; in data set [10], under 5 µM. Besides, the CHI in data set [8] stood at 51; in data set [9], 76; in data set [11], 53; in data set [12], 54. Further, the inhibition in data set [1] was over 100%; in data set [5], 90.9%. Moreover, the logD at 1 h was 0.33 in data set [2], 4.73 in data set [3] and 2.23 in data set [4]. For the same molecule, the IC50 in the data set with MV4-11 worked out at 2.2 µM. Also, the pKa at up to 50 µM in data set [6] was found to be 3.
